Measurements: ChEMBL document CHEMBL4376835, “Discovery of Nonpungent Transient Receptor Potential Vanilloid 1 (TRPV1) Agonist as Strong Topical Analgesic” (J Med Chem, 2020)
The source made the active and inactive calls.

Assays:
[1] = tested on: Mus musculus; experiment: Induction of hypothermia in ICR mouse assessed as decrease in body temperature at 3 mg/kg, ip measured after 30 mins; assay type: functional, organism-based
[2] = Drug uptake in porcine skin assessed as dermal accumulation applied topically as carbopol-gel with 1% formulation measured for 8 hrs by Franz diffusion cell based in vitro transdermal delivery test; assay type: ADME, tissue-based, Sus scrofa, Zone of skin; settings: pig
[3] = Systemic drug absorption in porcine skin assessed as drug accumulation in acceptor Franz cell applied topically as carbopol-gel with 1% formulation measured for 8 hrs by Franz diffusion cell based in vitro transdermal delivery test; assay type: ADME, tissue-based, Sus scrofa, Zone of skin; settings: pig
[4] = Toxicity in ICR mouse assessed as skin irritation by measuring ear scratching administered topically and measured for 30 mins; settings: in vivo, topical_or_ocular, 0.5 h
Procedure, shortened: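 Ear scratching test: a solution of the agent was applied to mouse ears, and scratching movements were counted over the following 30 min.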

[5] = Toxicity in ICR mouse assessed as ear edema administered topically and measured after 30 mins; settings: in vivo, topical_or_ocular, 0.5 h
Procedure, shortened: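 Ear swelling test: a solution of the agent was applied to mouse ears, and ear punch biopsies were collected 30 min later and weighed.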

[6] = Toxicity in ip dosed ICR mouse administered as single dose; assay type: organism-based; settings: in vivo
[7] = Toxicity in po dosed ICR mouse administered as single dose; assay type: organism-based; settings: in vivo
[8] = target: T1, Transient receptor potential cation channel subfamily V member 3 (Mus musculus) (UniProt Q8K424); experiment: Agonist activity at mouse TRPV3 expressed in HEK293 cells assessed as increase in calcium influx at 10 uM incubated for 1 min by Fluo-4-AM dye based FLIPR assay; assay type: cell-based
T1 sequence (whole entry): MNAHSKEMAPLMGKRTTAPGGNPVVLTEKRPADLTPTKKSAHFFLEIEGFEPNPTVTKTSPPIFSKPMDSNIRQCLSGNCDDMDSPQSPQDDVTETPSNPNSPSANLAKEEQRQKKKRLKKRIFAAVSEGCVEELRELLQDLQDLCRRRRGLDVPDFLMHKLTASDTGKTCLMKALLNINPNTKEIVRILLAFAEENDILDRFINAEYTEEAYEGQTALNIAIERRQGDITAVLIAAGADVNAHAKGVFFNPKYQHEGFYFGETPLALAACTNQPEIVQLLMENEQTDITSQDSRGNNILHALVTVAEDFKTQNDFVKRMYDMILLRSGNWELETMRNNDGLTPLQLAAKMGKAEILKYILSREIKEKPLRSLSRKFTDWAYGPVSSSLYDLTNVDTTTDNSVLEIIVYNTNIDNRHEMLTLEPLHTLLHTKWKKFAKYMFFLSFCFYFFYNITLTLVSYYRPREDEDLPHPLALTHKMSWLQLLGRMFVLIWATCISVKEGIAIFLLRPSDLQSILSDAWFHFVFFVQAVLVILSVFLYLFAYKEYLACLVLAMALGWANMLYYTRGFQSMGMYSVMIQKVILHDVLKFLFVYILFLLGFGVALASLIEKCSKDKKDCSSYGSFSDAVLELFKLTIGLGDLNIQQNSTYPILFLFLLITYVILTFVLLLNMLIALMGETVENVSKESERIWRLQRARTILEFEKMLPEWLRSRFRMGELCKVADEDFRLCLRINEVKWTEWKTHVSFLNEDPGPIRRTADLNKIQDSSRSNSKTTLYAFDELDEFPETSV

[9] = tested on: Rattus norvegicus; experiment: Analgesic activity in ip dosed L5/L6 spinal nerve ligation-induced neuropathic pain Sprague-Dawley rat model assessed as increase in paw withdrawal threshold in response to von frey filament compound administered at day 14 after ligation and measured up to 1.5 hrs after drug dosing by up and down method; assay type: functional
Procedure, shortened: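 Rat spinal nerve ligation model of neuropathic pain. Compound was given i.p. at 1, 2, 5 or 10 mg/kg; a gabapentin 65 mg/kg i.p. arm and a saline i.p. arm were run alongside. Von Frey withdrawal thresholds were taken pre-surgery and on days 1, 7 and 14, then at 0.5, 1 and 1.5 h post-dose. Mean±SEM, n=7-8.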

[10] = tested on: Mus musculus; experiment: Analgesic activity in ip dosed formalin-induced nociception ICR mouse model assessed as reduction in pain behaviour by measuring less licking of formalin injected hind paw pretreated with compound 30 mins prior to formalin induction by formalin test; assay type: functional
Procedure, shortened: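 Mice were dosed i.p. with 0.1–10 mg/kg, with vehicle and gabapentin (50, 100 mg/kg i.p.) arms. 2% formalin was injected into the dorsal hindpaw, and paw-licking time was recorded for the first phase (5 min) and the second phase (20–30 min). ED50 was taken from the dose–response. Mean±SEM, n=8.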

[11] = target: Transient receptor potential cation channel subfamily A member 1 (Homo sapiens) (UniProt O75762); experiment: Agonist activity at human TRPA1 expressed in HEK293 cells assessed as increase in calcium influx at 100 uM incubated for 1 min by Fluo-4-AM dye based FLIPR assay; assay type: cell-based
Transient receptor potential cation channel subfamily A member 1 (Homo sapiens), sequence (O75762 whole entry): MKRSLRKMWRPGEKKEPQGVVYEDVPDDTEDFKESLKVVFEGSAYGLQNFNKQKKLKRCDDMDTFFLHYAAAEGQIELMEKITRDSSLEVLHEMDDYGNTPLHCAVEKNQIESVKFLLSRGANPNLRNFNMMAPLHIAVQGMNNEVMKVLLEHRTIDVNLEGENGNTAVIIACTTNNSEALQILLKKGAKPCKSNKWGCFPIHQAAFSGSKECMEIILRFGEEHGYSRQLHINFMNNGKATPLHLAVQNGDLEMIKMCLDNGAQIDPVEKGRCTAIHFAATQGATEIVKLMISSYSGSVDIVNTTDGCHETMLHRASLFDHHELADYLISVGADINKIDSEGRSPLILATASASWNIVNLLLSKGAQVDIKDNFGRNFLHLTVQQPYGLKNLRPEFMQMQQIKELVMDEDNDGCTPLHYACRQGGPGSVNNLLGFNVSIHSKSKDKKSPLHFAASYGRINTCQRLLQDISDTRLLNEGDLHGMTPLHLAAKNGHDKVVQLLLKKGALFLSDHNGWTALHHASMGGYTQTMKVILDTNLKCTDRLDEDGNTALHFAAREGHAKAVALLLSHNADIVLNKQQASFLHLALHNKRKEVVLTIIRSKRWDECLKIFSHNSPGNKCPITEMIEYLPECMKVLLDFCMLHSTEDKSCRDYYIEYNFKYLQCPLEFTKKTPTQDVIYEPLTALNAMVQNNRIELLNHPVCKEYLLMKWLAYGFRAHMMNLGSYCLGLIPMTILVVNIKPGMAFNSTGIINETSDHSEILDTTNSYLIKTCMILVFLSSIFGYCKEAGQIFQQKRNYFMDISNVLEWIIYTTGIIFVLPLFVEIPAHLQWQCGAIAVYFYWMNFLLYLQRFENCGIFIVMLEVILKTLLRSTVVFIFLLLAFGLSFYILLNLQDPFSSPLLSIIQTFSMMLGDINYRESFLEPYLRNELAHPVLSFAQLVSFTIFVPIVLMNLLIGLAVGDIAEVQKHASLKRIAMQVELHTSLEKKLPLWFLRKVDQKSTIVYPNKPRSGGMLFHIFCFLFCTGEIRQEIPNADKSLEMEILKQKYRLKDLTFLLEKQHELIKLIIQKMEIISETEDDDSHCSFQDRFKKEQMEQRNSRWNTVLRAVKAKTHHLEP
Procedure, shortened: (§1)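 Intracellular calcium influx read by FLIPR in cells individually transfected with TRPV1, hTRPA1, mTRPA1, mTRPV3 or mTRPM8. Each transfected line was also challenged with its own reference TRP-family agonist as a responsiveness check.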

[12] = target: Transient receptor potential cation channel subfamily A member 1 (Mus musculus) (UniProt Q8BLA8); experiment: Agonist activity at mouse TRPA1 expressed in HEK293 cells assessed as increase in calcium influx at 1 uM incubated for 1 min by Fluo-4-AM dye based FLIPR assay; assay type: cell-based; procedure, shortened: as §1
Transient receptor potential cation channel subfamily A member 1 (Mus musculus), sequence (Q8BLA8 whole entry): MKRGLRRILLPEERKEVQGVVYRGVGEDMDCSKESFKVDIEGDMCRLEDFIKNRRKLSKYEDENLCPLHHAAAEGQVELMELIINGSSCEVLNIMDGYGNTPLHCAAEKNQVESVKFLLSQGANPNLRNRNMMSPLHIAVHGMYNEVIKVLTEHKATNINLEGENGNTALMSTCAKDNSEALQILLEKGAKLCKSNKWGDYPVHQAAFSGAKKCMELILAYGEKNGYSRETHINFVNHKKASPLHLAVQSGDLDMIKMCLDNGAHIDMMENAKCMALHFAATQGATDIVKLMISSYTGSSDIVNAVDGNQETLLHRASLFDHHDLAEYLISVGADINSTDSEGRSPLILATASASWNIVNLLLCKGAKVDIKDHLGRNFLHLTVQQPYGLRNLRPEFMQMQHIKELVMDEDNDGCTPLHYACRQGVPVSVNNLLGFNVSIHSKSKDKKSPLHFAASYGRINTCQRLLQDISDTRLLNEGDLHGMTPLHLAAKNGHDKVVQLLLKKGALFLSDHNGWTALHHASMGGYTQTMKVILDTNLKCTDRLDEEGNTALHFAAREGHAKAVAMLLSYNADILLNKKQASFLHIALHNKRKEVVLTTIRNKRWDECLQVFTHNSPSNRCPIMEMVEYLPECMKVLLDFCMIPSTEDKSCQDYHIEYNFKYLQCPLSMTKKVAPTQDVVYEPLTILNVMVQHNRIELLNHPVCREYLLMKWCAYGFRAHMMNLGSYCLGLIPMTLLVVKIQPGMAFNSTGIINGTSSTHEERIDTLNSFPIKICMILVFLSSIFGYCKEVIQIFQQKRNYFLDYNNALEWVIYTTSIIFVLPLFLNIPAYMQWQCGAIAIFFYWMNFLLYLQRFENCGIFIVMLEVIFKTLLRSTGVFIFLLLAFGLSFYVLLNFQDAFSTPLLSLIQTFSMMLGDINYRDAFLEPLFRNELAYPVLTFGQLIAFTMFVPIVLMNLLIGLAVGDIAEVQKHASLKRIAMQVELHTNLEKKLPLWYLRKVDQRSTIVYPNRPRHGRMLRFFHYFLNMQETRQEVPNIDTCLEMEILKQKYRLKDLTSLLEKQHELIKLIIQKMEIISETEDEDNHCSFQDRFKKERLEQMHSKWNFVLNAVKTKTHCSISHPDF

[13] = target: Transient receptor potential cation channel subfamily M member 8 (Mus musculus) (UniProt Q8R4D5); experiment: Agonist activity at mouse TRPM8 expressed in HEK293 cells assessed as increase in calcium influx at 1 uM incubated for 1 min by Fluo-4-AM dye based FLIPR assay; assay type: cell-based
Transient receptor potential cation channel subfamily M member 8 (Mus musculus), sequence (Q8R4D5 whole entry): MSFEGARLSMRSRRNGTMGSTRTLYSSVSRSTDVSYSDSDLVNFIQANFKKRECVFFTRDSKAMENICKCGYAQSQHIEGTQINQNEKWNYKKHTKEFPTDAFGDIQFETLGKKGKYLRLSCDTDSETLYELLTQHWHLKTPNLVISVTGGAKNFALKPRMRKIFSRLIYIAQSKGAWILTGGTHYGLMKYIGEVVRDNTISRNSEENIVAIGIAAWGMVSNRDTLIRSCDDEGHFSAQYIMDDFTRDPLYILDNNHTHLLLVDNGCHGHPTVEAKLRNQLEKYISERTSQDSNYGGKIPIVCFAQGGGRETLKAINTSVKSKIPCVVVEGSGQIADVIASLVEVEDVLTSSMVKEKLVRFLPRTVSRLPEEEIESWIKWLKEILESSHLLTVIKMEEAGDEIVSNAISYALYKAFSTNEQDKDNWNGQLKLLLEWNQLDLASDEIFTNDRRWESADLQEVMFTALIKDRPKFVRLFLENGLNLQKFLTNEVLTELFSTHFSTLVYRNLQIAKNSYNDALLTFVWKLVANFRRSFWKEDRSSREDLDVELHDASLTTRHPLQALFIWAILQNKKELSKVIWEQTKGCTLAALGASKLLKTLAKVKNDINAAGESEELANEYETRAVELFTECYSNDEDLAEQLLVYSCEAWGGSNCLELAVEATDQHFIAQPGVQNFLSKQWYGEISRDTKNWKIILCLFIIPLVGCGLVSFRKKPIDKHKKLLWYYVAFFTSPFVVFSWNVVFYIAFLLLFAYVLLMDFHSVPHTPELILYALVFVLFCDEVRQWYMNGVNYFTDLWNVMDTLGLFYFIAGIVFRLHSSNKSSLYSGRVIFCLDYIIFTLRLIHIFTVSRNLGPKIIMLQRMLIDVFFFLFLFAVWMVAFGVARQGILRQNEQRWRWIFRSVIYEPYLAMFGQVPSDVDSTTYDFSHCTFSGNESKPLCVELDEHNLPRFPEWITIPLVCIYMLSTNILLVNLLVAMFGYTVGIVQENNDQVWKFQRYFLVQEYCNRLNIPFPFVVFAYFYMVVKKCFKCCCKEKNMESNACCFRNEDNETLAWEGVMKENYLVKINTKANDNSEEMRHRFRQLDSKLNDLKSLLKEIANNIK

For `COc1cc(CNC(=O)CCCC/C=C/C(C)C)ccc1O` [CAPSAICIN], the Activity [1] was “Active”, the Drug uptake [2] was “Active” and the Drug absorption [3] was “Active”. For the same molecule, the Activity [4] was “Toxic”, the Activity [5] was “Toxic” and the LD50 [6] was 7.5 mg/kg. For the same molecule, the LD50 [7] was 119 mg/kg.

With `CC12CCC(CC1=O)C2(C)C` (stereo not drawn) the Activity [8] was “Active”.

Molecule `NCC1(CC(=O)O)CCCCC1` [GABAPENTIN] has an ED50 [9] of no less than 30 mg/kg and an ED50 [10] of no less than 40 mg/kg.

In the case of `O=C/C=C/c1ccccc1`, the Activity [11] is reported as “Active” and the Activity [12] is reported as “Active”.

In the case of `CC1CCC(C(C)C)C(O)C1` (stereo not drawn), the Activity [13] is reported as “Active”.
